Measurements as given in ChEMBL document CHEMBL2021842, “COMPARE analysis of the toxicity of an iminoquinone derivative of the imidazo[5,4-f]benzimidazoles with NAD(P)H:quinone oxidoreductase 1 (NQO1) activity and computational docking of quinones as NQO1 substrates” (Bioorg Med Chem, 2012).

Legend:
Type in all cases: functional
Details in all cases: read-out: Activity
MCF7 = assay: Growth inhibition of human MCF7 cells assessed as cell growth at 10 uM relative to untreated control
How it was run: (§1)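 First stage of the NCI DTP 60 human tumour cell-line screen. Cells were exposed to a single dose of 10 µM. Output is reported as growth % relative to control.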

UO-31 = assay: Growth inhibition of human UO31 cells assessed as cell growth at 10 uM relative to untreated control
How it was run: (§2)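 This is the first stage of the NCI DTP 60-human-tumour-cell-line screen, covering nine tissue types. Cells receive a single dose of the test compound, and the output is reported as mean growth %.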

T47D = assay: Growth inhibition of human T47D cells assessed as cell growth at 10 uM relative to untreated control; how it was run: as §2
OVCAR-3 = assay: Growth inhibition of human OVCAR3 cells assessed as cell growth at 10 uM relative to untreated control; how it was run: as §1
CAKI-1 = assay: Growth inhibition of human Caki1 cells assessed as cell growth at 10 uM relative to untreated control
How it was run: (§3)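 NCI DTP 60-cell-line screen, first stage: a single 10 µM dose of compound given to the human tumour panel. Result reported as percent growth relative to control, on a mean growth graph.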

BT-549 = assay: Growth inhibition of human BT549 cells assessed as cell growth at 10 uM relative to untreated control; how it was run: as §3
HOP-92 = assay: Growth inhibition of human HOP92 cells assessed as cell growth at 10 uM relative to untreated control; how it was run: as §3
[1] = Growth inhibition of human Hs 578T cells assessed as cell growth at 10 uM relative to untreated control; how it was run: as §3
CCRF-CEM = assay: Growth inhibition of human CCRF-CEM cells assessed as cell growth at 10 uM relative to untreated control; how it was run: as §3
HCT-15 = assay: Growth inhibition of human HCT15 cells assessed as cell growth at 10 uM relative to untreated control; how it was run: as §3
HT-29 = assay: Growth inhibition of human HT-29 cells assessed as cell growth at 10 uM relative to untreated control; how it was run: as §3
NCI-H322M = assay: Growth inhibition of human NCI-H322M cells assessed as cell growth at 10 uM relative to untreated control; how it was run: as §1
ACHN = assay: Growth inhibition of human ACHN cells assessed as cell growth at 10 uM relative to untreated control; how it was run: as §3
DU-145 = assay: Growth inhibition of human DU145 cells assessed as cell growth at 10 uM relative to untreated control; how it was run: as §3
KM12 = assay: Growth inhibition of human KM12 cells assessed as cell growth at 10 uM relative to untreated control; how it was run: as §3
SF-539 = assay: Growth inhibition of human SF539 cells assessed as cell growth at 10 uM relative to untreated control; how it was run: as §1
MDA-MB-231 = assay: Growth inhibition of human MDA-MB-231 cells assessed as cell growth at 10 uM relative to untreated control; how it was run: as §1
A498 = assay: Growth inhibition of human A498 cells assessed as cell growth at 10 uM relative to untreated control; how it was run: as §3
MOLT-4 = assay: Growth inhibition of human MOLT4 cells assessed as cell growth at 10 uM relative to untreated control; how it was run: as §1
MDA-MB-435 = assay: Growth inhibition of human MDA-MB-435 cells assessed as cell growth at 10 uM relative to untreated control; how it was run: as §1
RXF 393 = assay: Growth inhibition of human RXF393 cells assessed as cell growth at 10 uM relative to untreated control; how it was run: as §1
HOP-62 = assay: Growth inhibition of human HOP62 cells assessed as cell growth at 10 uM relative to untreated control; how it was run: as §3
TK-10 = assay: Growth inhibition of human TK10 cells assessed as cell growth at 10 uM relative to untreated control; how it was run: as §2
NCI-H522 = assay: Growth inhibition of human NCI-H522 cells assessed as cell growth at 10 uM relative to untreated control; how it was run: as §1
UACC-62 = assay: Growth inhibition of human UACC62 cells assessed as cell growth at 10 uM relative to untreated control; how it was run: as §2
NCI-H23 = assay: Growth inhibition of human NCI-H23 cells assessed as cell growth at 10 uM relative to untreated control; how it was run: as §1
[2] = Growth inhibition of human […] cells assessed as cell growth at 10 uM relative to untreated control; how it was run: as §1
NCI-H460 = assay: Growth inhibition of human NCI-H460 cells assessed as cell growth at 10 uM relative to untreated control; how it was run: as §1
HCC 2998 = assay: Growth inhibition of human HCC2998 cells assessed as cell growth at 10 uM relative to untreated control; how it was run: as §3
SNB-19 = assay: Growth inhibition of human SNB19 cells assessed as cell growth at 10 uM relative to untreated control; how it was run: as §2
SF-268 = assay: Growth inhibition of human SF268 cells assessed as cell growth at 10 uM relative to untreated control; how it was run: as §1
SK-MEL-5 = assay: Growth inhibition of human SK-MEL-5 cells assessed as cell growth at 10 uM relative to untreated control; how it was run: as §1
SR = assay: Growth inhibition of human SR cells assessed as cell growth at 10 uM relative to untreated control; how it was run: as §2
LOX IMVI = assay: Growth inhibition of human LOXIMVI cells assessed as cell growth at 10 uM relative to untreated control; how it was run: as §3
786-0 = assay: Growth inhibition of human 786-0 cells assessed as cell growth at 10 uM relative to untreated control; how it was run: as §3
EKVX = assay: Growth inhibition of human EKVX cells assessed as cell growth at 10 uM relative to untreated control; how it was run: as §3
M14 = assay: Growth inhibition of human M14 cells assessed as cell growth at 10 uM relative to untreated control; how it was run: as §3
PC-3 = assay: Growth inhibition of human PC3 cells assessed as cell growth at 10 uM relative to untreated control; how it was run: as §1
SK-OV-3 = assay: Growth inhibition of human SKOV3 cells assessed as cell growth at 10 uM relative to untreated control; how it was run: as §1
Malme-3M = assay: Growth inhibition of human MALME-3M cells assessed as cell growth at 10 uM relative to untreated control; how it was run: as §3
OVCAR-5 = assay: Growth inhibition of human OVCAR5 cells assessed as cell growth at 10 uM relative to untreated control; how it was run: as §1
SN12C = assay: Growth inhibition of human SN12C cells assessed as cell growth at 10 uM relative to untreated control; how it was run: as §2
SK-MEL-28 = assay: Growth inhibition of human SK-MEL-28 cells assessed as cell growth at 10 uM relative to untreated control; how it was run: as §1
HL-60(TB) = assay: Growth inhibition of human HL-60(TB) cells assessed as cell growth at 10 uM relative to untreated control
How it was run: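 NCI DTP NCI-60 screen, first stage: a single dose applied to 60 human tumour cell lines from nine tissue types. Output is reported as growth %.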

SK-MEL-2 = assay: Growth inhibition of human SK-MEL-2 cells assessed as cell growth at 10 uM relative to untreated control; how it was run: as §1
NCI-H226 = assay: Growth inhibition of human NCI-H226 cells assessed as cell growth at 10 uM relative to untreated control; how it was run: as §1
K562 = assay: Growth inhibition of human K562 cells assessed as cell growth at 10 uM relative to untreated control; how it was run: as §3
SNB-75 = assay: Growth inhibition of human SNB75 cells assessed as cell growth at 10 uM relative to untreated control; how it was run: as §2
IGROV-1 = assay: Growth inhibition of human IGROV1 cells assessed as cell growth at 10 uM relative to untreated control; how it was run: as §3
MDA-MB-468 = assay: Growth inhibition of human MDA-MB-468 cells assessed as cell growth at 10 uM relative to untreated control; how it was run: as §1
SW-620 = assay: Growth inhibition of human SW620 cells assessed as cell growth at 10 uM relative to untreated control; how it was run: as §2
HCT-116 = assay: Growth inhibition of human HCT116 cells assessed as cell growth at 10 uM relative to untreated control; how it was run: as §3
NCI/ADR-RES = assay: Growth inhibition of human NCI/ADR-RES cells assessed as cell growth at 10 uM relative to untreated control; how it was run: as §1
SF-295 = assay: Growth inhibition of human SF295 cells assessed as cell growth at 10 uM relative to untreated control; how it was run: as §1

N=C1c2nc3n(c2C(=O)c2nc4n(c21)CCCCC4)CCCCC3
growth at 10 µM (MCF7): 94.5%
growth at 10 µM (UO-31): 83.7%
growth at 10 µM (T47D): 116%
growth at 10 µM (OVCAR-3): 111%
growth at 10 µM (CAKI-1): 95.1%
growth at 10 µM (BT-549): 110%
growth at 10 µM (HOP-92): 126%
growth at 10 µM [1]: 112%
growth at 10 µM (CCRF-CEM): 104%
growth at 10 µM (HCT-15): 109%
growth at 10 µM (HT-29): 106%
growth at 10 µM (NCI-H322M): 110%
growth at 10 µM (ACHN): 105%
growth at 10 µM (DU-145): 113%
growth at 10 µM (KM12): 106%
growth at 10 µM (SF-539): 105%
growth at 10 µM (MDA-MB-231): 117%
growth at 10 µM (A498): 91.6%
growth at 10 µM (MOLT-4): 93.7%
growth at 10 µM (MDA-MB-435): 111%
growth at 10 µM (RXF 393): 102%
growth at 10 µM (HOP-62): 122%
growth at 10 µM (TK-10): 142%
growth at 10 µM (NCI-H522): 90.9%
growth at 10 µM (UACC-62): 110%
growth at 10 µM (NCI-H23): 97.3%
growth at 10 µM [2]: 99.1%
growth at 10 µM (NCI-H460): 92.6%
growth at 10 µM (HCC 2998): 112%
growth at 10 µM (SNB-19): 113%
growth at 10 µM (SF-268): 108%
growth at 10 µM (SK-MEL-5): 88.7%
growth at 10 µM (SR): 91.8%
growth at 10 µM (LOX IMVI): 92%
growth at 10 µM (786-0): 120%
growth at 10 µM (EKVX): 103%
growth at 10 µM (M14): 108%
growth at 10 µM (PC-3): 113%
growth at 10 µM (SK-OV-3): 107%
growth at 10 µM (Malme-3M): 103%
growth at 10 µM (OVCAR-5): 123%
growth at 10 µM (SN12C): 106%
growth at 10 µM (SK-MEL-28): 118%
growth at 10 µM (HL-60(TB)): 103%
growth at 10 µM (SK-MEL-2): 118%
growth at 10 µM (NCI-H226): 98.2%
growth at 10 µM (K562): 102%
growth at 10 µM (SNB-75): 105%
growth at 10 µM (IGROV-1): 130%
growth at 10 µM (MDA-MB-468): 99.8%
growth at 10 µM (SW-620): 105%
growth at 10 µM (HCT-116): 107%
growth at 10 µM (NCI/ADR-RES): 110%
growth at 10 µM (SF-295): 93.8%
